The text below walks through data of ChEMBL document CHEMBL4014335, “Activation of Phenyl 4-(2-Oxo-3-alkylimidazolidin-1-yl)benzenesulfonates Prodrugs by CYP1A1 as New Antimitotics Targeting Breast Cancer Cells” (J Med Chem, 2017).

Each structure is given as a SMILES string. Activity calls are given as the source filed them. The rule behind the calls is not given here.

A short description of data set [1]: Selectivity ratio of IC50 for human HT-29 cells to IC50 for human MCF7 cells. Type of data set: functional. The gist of the method: (§1)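 Ratio is IC50 in reference line over IC50 in sensitive line. […] Cells in DMEM with 5% calf serum at 37 °C. At least two experiments, triplicate cultures; assay accepted when relative SD < 10%.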
The nature of data set [2]: Selectivity ratio of IC50 for human M21 cells to IC50 for human MCF7 cells. Format: functional. The gist of the method: as §1
For data set [3], the system named is MDA-MB-231. Kind of data set: Antiproliferative activity against ER/PR/HER2 deficient human MDA-MB-231 cells after 72 hrs by SRB assay. Format: functional, cell-based. To be noted: MDA-MB-231, 72 h. In a few lines: (§2)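 SRB antiproliferative assay (modified NCI protocol). Cells seeded per well (SK-BR-3, MDA-MB-231, T47D, HT-1080, HT-1080 CYP1A1 and empty-vector: 3.0 x 10^3; MDA-MB-468: 5.0 x 10^3; MCF7: 7.5 x 10^3), preincubated 24 h. DMSO-solubilized drug added at 0.75 to 1.0 x 10^5 nM, then 72 h. Fixed with cold 10% TCA, stained with 0.1% sulforhodamine B, absorbance read at 530-565 nm. At least two experiments, triplicate cultures.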

For data set [4], the system named is MDA-MB-468. Kind of data set: Antiproliferative activity against ER/PR/HER2 deficient human MDA-MB-468 cells after 72 hrs by SRB assay. Format: functional, cell-based. To be noted: MDA-MB-468, 72 h. The gist of the method: as §2
For data set [5], the system named is T47D. The data set is described as follows: Antiproliferative activity against ER/PR/HER2 expressing human T47D cells after 72 hrs by SRB assay. Format: functional, cell-based. In a few lines: as §2
Data set [6] has as its system SK-BR-3. The data set is described as follows: Antiproliferative activity against ER/PR deficient and HER2 expressing human SKBR3 cells after 72 hrs by SRB assay. Type of data set: functional, cell-based. The settings on record: SK-BR-3, 72 h. In a few lines:
as §2

For data set [7], the system named is MCF7. Kind of data set: Antiproliferative activity against human MCF7 cells after 72 hrs by SRB assay. Format: functional, cell-based. The settings on record: MCF7, 72 h. The gist of the method: as §2
The nature of data set [8]: Selectivity ratio of IC50 for ER/PR/HER2 deficient human MDA-MB-231 cells to IC50 for ER/PR/HER2 deficient human MDA-MB-468 cells. Format: functional. The gist of the method:
as §1

The nature of data set [9]: Selectivity ratio of IC50 for ER/PR/HER2 deficient human MDA-MB-231 cells to IC50 for ER/PR/HER2 expressing human T47D cells. Type of data set: functional. The gist of the method: as §1
The nature of data set [10]: Selectivity ratio of IC50 for ER/PR/HER2 deficient human MDA-MB-231 cells to IC50 for ER/PR deficient and HER2 expressing human SKBR3 cells. Type of data set: functional. The gist of the method:
as §1

A short description of data set [11]: Selectivity ratio of IC50 for ER/PR/HER2 deficient human MDA-MB-231 cells to IC50 for human MCF7 cells. Type of data set: functional. The gist of the method:
as §1

In data set [12] the target is T1, Cytochrome P450 1A1 (Homo sapiens, UniProt P04798).
T1 sequence (P04798 whole entry): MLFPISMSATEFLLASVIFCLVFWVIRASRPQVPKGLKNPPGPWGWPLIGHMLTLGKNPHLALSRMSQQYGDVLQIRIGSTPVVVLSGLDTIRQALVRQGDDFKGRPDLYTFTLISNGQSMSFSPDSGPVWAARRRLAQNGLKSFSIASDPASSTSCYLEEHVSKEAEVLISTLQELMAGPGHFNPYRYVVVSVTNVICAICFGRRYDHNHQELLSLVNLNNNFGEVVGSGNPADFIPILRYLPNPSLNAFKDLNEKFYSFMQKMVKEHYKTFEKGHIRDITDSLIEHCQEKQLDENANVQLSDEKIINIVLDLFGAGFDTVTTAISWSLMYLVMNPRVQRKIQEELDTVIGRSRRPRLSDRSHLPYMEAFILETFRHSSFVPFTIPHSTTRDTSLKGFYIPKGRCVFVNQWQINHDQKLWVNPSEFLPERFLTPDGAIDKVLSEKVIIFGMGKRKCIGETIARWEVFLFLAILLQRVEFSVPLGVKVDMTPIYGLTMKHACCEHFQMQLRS
The data set is described as follows: Inhibition of human supersomes CYP1A1-mediated 7-ethoxyresorufin conversion to fluorescent resorufin preincubated with 7-ethoxyresorufin for 5 mins followed by addition of NADPH regenerating system measured for 15 mins by EROD assay. Format: ADME. In a few lines:
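EROD assay with human CYP1A1 supersomes containing reductase, in potassium phosphate buffer. Drug final 32–31 600 nM and 7-ethoxyresorufin 94–3 000 nM, with 0.35% DMSO, preincubated 5 min at 37 °C. Reaction started with NADPH-regenerating system and 0.15 pmol CYP1A1 in 150 µL. Initial velocity taken from 1–5 min; Vmax and Km from Lineweaver-Burk plot.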

In data set [13] the test system is MDA-MB-231. The data set is described as follows: Cell cycle arrest in human MDA-MB-231 cells assessed as accumulation at G0/G1 phase at 50 nM after 24 hrs by DAPI-staining based FACS analysis (reference value: 70.7%). Type of data set: functional.
The test system of data set [14] is HT-1080. The data set is described as follows: Antiproliferative activity against human wild type HT1080 cells after 72 hrs by SRB assay. Format: functional, cell-based. The settings on record: HT-1080, 72 h. The gist of the method: as §2
For data set [15], the system named is HT-1080. Kind of data set: Antiproliferative activity against human HT1080 cells transfected with pCMV6-AC empty plasmid after 72 hrs by SRB assay. Type of data set: functional, cell-based. The settings on record: HT-1080, 72 h. In a few lines:
as §2

Data set [16] relates to HT-1080. Kind of data set: Antiproliferative activity against human HT1080 cells transfected with CYP1A1 after 72 hrs by SRB assay. Type of data set: functional, cell-based. The settings on record: HT-1080, 72 h. In a few lines: as §2
The test system of data set [17] is HT-1080. The data set is described as follows: Selectivity ratio of IC50 for HT1080 cells transfected with pCMV6-AC empty plasmid to IC50 for human HT1080 cells transfected with CYP1A1. Type of data set: functional. In a few lines:
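Ratio is IC50 (HT-1080 empty vector) over IC50 (HT-1080 CYP1A1). Both lines stably transfected (pCMV6-AC plasmids) and kept under G418 selection, seeded at 3.0 x 10^3 cells. IC50s from SRB antiproliferative assay.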

For data set [18], the system named is HT-1080. Kind of data set: Antitumor activity against human HT1080 cells implanted in chicken chorioallantoic membrane assessed as tumor growth inhibition at 1 ug/egg, iv administered on day 11 post implantation measured on day 17. Format: functional. In a few lines: (§3)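 Chick CAM tumor model using HT-1080 cells (wild-type or stably transfected with CYP1A1 or empty plasmid). Eggs incubated 10 d. On day 11, drug in DMSO (40 mM stock) was diluted in cremophor/EtOH/PBS (6.25/6.25/87.5), DMSO kept below 0.5%, and given iv in 100 µL to 10-12 eggs. Tumors excised on day 17 and wet-weighed. Two independent experiments (20-24 eggs); embryo deaths and toxicity recorded.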

For data set [19], the system named is HT-1080. The data set is described as follows: Antitumor activity against CYP1A1 transfected human HT1080 cells implanted in chicken chorioallantoic membrane assessed as tumor growth inhibition at 1 ug/egg, iv administered on day 11 post implantation measured on day 17. Type of data set: functional. The gist of the method:
as §3

In data set [20] the test system is HT-1080. The data set is described as follows: Antitumor activity against empty plasmid transfected human HT1080 cells implanted in chicken chorioallantoic membrane assessed as tumor growth inhibition at 1 ug/egg, iv administered on day 11 post implantation measured on day 17. Type of data set: functional. The gist of the method:
as §3

Data set [21] deals with MDA-MB-231. The data set is described as follows: Cell cycle arrest in human MDA-MB-231 cells assessed as accumulation at G2/M phase at 8 nM after 24 hrs by DAPI-staining based FACS analysis (reference value: 15.5%). Format: functional.
Data set [22] is filed under the species Homo sapiens. The data set is described as follows: Destabilization of microtubule network in human MDA-MB-468 cells at 8 nM after 24 hrs by fluorescence microscopic analysis. Type of data set: cell-based.

In the case of `CCCCN1CCN(c2ccc(S(=O)(=O)Oc3cc(OC)c(OC)c(OC)c3)cc2)C1=O`, the “Ratio IC50” value in [1] came out at 360; in data set [2] it was 380; in [8] it was 590; in data set [9], 300; in [10], 3000; in data set [11] it was 1100. In addition, the “Ratio IC50” value in data set [17] was 3600. The IC50 worked out at 6 µM in [3]; 10 nM in [4]; 20 nM in data set [5]; 2 nM in data set [6]; 5.5 nM in data set [7]; 5500 nM in data set [14]. The IC50 in data set [15] stood at 47 µM; in data set [16], 13 nM. Also, the Ki in data set [12] (read-out: Ki) worked out at 540 nM. The Activity in data set [13] is reported as 73%. For the same compound, the TGI worked out at 15% in data set [18] and 49% in data set [19]. Also, the TGI entry in data set [20] was “inactive”.
`COc1cc(OS(=O)(=O)c2ccc(N3CCNC3=O)cc2)cc(OC)c1OC`: the IC50 in [3] amounted to 0.0064 µM; in data set [4], 4.6 nM; in [5], 6.2 nM; in data set [6], 3.1 nM; in data set [7], 3.1 nM; in data set [14] it was 3.6 nM. Further, the IC50 was determined as 0.0033 µM in data set [15] and 1.7 nM in [16]. The “Ratio IC50” value worked out at 1.4 in data set [8]; 1 in [9]; 2.1 in [10]; 2.1 in [11]; 1.9 in data set [17]. Also, the Ki entry in data set [12] is “Not Active”. Moreover, the Activity in [21] came to 76.6%. The outcome in data set [22] was Active. Also, the results for the TGI in data set [18], in data set [19] and in data set [20] were 51%, 32% and 21%, respectively.
